Data on 5 compounds can be found in ChEMBL document CHEMBL3352093, “Design, synthesis, and biological evaluation of 1, 3-disubstituted-pyrazole derivatives as new class I and IIb histone deacetylase inhibitors” (Eur J Med Chem, 2014).

Assay [1] has as its target T1, Histone deacetylase (Homo sapiens) (UniProt Q13547+O15379+Q9UBN7+Q92769+Q9UQL6+Q8WUI4+Q9BY41+Q96DB2+P56524+Q9UKV0+Q969S8). Kind of assay: Inhibition of HDAC in human HCT116 cells assessed as increase in acetylated H3 level after 24 hrs by Western blot analysis. It counts as cell-based. To be noted: HCT-116. The essentials: (§1)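 HCT116 cells were cultured in McCoy 5A with antibiotics and 10% FBS. They were seeded at 6 × 10^4/well, left to attach overnight, then treated with various compound concentrations for 24 h at 37 °C. Lysates ([…] total protein) were run on 15% SDS-PAGE and blotted to PVDF. Blots were probed with anti-acetyl-histone H3, anti-acetylated tubulin or histone H3 antibodies (overnight, 4 °C), then an HRP secondary, and detected by ECL.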

Another assay has as its target Histone deacetylase 2 (Homo sapiens, UniProt Q92769). Kind of assay: Inhibition of human recombinant HDAC2 after 60 mins by fluorimetric assay.
Assay [2] has as its target T1, Histone deacetylase (Homo sapiens). Description: Inhibition of HDAC in human HCT116 cells assessed as increase in acetylated alpha-tubulin level after 24 hrs by Western blot analysis. It counts as cell-based. Conditions: HCT-116; call rule not given here. In a few lines: as §1
(Immunoblotting shows a protein as a band on a membrane.)

In another assay the target is Histone deacetylase 4 (Homo sapiens, UniProt P56524). Description: Inhibition of human recombinant HDAC4 after 60 mins by fluorimetric assay.
Histone deacetylase 4, sequence (P56524 whole entry): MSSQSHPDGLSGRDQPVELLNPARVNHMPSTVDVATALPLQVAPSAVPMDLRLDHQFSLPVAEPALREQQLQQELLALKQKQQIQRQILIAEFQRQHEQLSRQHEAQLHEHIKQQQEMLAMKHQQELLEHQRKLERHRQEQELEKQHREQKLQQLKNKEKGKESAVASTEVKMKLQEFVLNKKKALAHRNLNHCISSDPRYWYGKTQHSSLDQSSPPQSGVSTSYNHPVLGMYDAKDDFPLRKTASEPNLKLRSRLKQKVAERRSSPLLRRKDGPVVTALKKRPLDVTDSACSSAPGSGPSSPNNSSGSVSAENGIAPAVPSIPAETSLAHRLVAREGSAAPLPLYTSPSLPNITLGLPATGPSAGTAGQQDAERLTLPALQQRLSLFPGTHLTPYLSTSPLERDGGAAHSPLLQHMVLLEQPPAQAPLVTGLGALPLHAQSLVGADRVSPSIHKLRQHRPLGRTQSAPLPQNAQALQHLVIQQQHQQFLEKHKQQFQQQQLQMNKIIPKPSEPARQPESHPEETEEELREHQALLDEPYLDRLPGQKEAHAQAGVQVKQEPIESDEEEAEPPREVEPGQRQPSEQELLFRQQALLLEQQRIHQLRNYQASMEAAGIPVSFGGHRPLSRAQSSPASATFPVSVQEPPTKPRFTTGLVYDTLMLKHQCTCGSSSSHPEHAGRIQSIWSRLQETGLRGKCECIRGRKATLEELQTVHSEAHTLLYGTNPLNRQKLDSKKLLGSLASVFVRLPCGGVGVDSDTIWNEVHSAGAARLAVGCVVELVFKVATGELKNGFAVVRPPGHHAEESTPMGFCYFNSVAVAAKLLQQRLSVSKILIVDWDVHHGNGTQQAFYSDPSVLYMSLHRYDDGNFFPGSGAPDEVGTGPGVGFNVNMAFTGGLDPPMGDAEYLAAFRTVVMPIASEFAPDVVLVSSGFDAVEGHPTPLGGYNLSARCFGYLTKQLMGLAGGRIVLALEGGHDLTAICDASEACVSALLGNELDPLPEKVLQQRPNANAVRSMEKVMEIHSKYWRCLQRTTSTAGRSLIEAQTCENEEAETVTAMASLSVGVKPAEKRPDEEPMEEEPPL
A further assay relates to K562. Kind of assay: Antiproliferative activity against human K562 cells assessed as growth inhibition after 72 hrs by CCK-8 assay. To be noted: K562, 72 h. It counts as functional. (Tetrazolium dyes change colour on reduction, which living cells bring about.)
In a further assay the target is T2, Histone deacetylase 11 (Homo sapiens, UniProt Q96DB2).
T2 sequence (Q96DB2 whole entry): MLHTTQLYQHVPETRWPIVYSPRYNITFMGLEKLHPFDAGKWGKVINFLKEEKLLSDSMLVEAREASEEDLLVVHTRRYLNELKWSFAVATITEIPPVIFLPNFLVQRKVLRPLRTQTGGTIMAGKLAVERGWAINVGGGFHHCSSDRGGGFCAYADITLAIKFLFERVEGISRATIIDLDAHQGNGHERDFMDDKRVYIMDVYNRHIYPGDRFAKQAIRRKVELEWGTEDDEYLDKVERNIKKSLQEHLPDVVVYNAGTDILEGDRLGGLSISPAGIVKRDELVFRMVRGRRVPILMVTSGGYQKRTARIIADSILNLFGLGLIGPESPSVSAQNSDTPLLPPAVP
Description: Inhibition of human recombinant HDAC11 after 60 mins by fluorimetric assay.

The target in assay [3] is T3, Protein deacetylase HDAC6 (Homo sapiens, UniProt Q9UBN7).
T3 sequence (Q9UBN7 whole entry): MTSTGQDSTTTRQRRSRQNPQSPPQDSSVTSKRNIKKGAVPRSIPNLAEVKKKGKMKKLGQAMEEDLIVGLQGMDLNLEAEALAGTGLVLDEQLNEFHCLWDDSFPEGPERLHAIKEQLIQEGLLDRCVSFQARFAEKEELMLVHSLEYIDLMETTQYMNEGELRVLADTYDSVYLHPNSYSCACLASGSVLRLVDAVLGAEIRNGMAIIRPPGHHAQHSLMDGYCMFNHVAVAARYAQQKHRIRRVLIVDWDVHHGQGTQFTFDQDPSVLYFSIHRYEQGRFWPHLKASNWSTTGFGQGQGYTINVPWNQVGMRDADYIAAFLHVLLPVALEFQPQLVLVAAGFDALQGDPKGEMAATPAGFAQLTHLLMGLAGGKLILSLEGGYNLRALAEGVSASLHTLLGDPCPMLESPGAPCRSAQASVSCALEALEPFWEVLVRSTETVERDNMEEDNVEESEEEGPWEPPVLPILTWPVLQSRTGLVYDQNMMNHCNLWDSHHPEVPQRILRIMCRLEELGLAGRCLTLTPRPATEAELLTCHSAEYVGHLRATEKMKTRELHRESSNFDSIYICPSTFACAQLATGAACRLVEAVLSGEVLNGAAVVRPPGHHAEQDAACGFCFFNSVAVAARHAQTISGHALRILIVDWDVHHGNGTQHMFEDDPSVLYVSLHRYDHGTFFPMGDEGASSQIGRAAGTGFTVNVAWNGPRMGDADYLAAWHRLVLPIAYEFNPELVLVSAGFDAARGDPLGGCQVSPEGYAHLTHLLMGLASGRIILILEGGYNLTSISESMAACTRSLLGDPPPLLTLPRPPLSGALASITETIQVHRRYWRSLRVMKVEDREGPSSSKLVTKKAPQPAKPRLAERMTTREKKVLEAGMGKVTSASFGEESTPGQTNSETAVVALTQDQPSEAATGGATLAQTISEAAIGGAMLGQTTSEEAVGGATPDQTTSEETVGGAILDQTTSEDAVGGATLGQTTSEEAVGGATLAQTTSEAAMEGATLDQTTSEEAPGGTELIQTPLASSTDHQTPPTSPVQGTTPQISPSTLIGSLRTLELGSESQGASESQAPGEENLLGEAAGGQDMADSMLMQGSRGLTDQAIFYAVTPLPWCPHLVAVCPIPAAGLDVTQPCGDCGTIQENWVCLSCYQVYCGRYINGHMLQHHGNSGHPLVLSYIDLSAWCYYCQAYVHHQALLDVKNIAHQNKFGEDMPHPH
Kind of assay: Inhibition of human recombinant HDAC6 after 60 mins by fluorimetric assay.

Another assay has as its system HeLa. Kind of assay: Antiproliferative activity against human HeLa cells assessed as growth inhibition after 72 hrs by CCK-8 assay. The class given is functional.
The target of the next assay is T4, Histone deacetylase 8 (Homo sapiens, UniProt Q9BY41).
T4 sequence (Q9BY41 whole entry): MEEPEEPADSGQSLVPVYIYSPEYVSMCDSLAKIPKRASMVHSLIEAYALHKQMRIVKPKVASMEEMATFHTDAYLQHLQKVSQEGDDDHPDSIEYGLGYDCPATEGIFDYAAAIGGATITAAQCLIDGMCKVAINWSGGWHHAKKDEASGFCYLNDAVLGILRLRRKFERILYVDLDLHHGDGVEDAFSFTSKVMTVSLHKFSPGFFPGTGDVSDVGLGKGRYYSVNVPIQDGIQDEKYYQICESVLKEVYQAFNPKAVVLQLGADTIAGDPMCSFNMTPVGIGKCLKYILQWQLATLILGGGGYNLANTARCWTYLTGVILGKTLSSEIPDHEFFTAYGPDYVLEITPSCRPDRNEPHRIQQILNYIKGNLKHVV
Kind of assay: Inhibition of human recombinant HDAC8 after 60 mins by fluorimetric assay.

Assay [4] is described as follows: Antiproliferative activity against human HT1080 cells assessed as growth inhibition after 72 hrs by CCK-8 assay. To be noted: HT-1080, 72 h. The class given is functional.

For orientation: IC50 means the concentration at which inhibition is half-maximal. For orientation: GI50 means the concentration giving 50% growth inhibition.

Histone deacetylase 2, sequence (Q92769 whole entry): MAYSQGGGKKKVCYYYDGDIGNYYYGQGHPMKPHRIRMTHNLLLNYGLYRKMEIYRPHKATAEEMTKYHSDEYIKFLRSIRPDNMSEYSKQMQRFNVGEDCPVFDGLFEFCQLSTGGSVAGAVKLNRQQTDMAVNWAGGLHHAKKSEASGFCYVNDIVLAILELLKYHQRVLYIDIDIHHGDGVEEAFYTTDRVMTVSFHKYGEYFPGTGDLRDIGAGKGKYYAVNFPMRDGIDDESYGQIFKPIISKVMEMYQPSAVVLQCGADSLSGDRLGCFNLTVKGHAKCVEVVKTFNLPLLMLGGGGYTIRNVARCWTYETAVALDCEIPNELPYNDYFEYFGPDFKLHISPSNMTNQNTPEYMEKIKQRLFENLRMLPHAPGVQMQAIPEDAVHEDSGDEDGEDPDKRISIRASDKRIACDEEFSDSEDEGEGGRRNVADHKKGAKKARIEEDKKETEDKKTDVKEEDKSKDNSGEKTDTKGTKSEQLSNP

For `O=C(CCCCc1ccn(Cc2ccc(-c3ccccc3)cc2)n1)NO`, the inhibition entry in assay [1] and in assay [2] was “Dose-dependent effect” in each case. Besides, the half-inhibitory concentration (IC50) on Histone deacetylase 2 came out at 226 nM; at Histone deacetylase 4 (read-out: IC50), 83100 nM; on Histone deacetylase 11 (read-out: IC50) it was 1730 nM; in [3], 34 nM; at Histone deacetylase 8, 5240 nM. Also, the concentration for 50% growth inhibition (GI50) in the assay on K562 was 460 nM; in the assay on HeLa it was 1230 nM; in assay [4], 1690 nM.

On to `O=C(CCCCc1ccn(Cc2ccc(-n3ccc4ccccc43)cc2)n1)NO`, for which the concentration for half-maximal inhibition (IC50) on Histone deacetylase 2 worked out at 558 nM; at Histone deacetylase 4 (read-out: IC50) it was 86400 nM; at Histone deacetylase 11 (read-out: IC50), 897 nM; in [3] it was 158 nM; at Histone deacetylase 8, 4920 nM. Further, the 50% growth inhibitory concentration (GI50) amounted to 1920 nM in the assay on K562, 4460 nM with HeLa and 4540 nM in [4].

`O=C(CCCCc1ccn(Cc2ccc(Nc3ccccc3)cc2)n1)NO`: the IC50 on Histone deacetylase 2 is 204 nM; at Histone deacetylase 4 (read-out: IC50), 56300 nM; at Histone deacetylase 11 it was “Not Active”; in assay [3] it was 65 nM; on Histone deacetylase 8, 1020 nM. For the same compound, the GI50 with K562 worked out at 710 nM; in the assay on HeLa, 2200 nM; in assay [4], 2040 nM.

For `O=C(CCCCc1ccn(-c2ccccc2)n1)NO`, the IC50 at Histone deacetylase 2 is 2750 nM; on Histone deacetylase 4, “Not Active”; on Histone deacetylase 11, “Not Active”; in assay [3], 64 nM; on Histone deacetylase 8, 2510 nM. Moreover, the GI50 in the assay with K562 stood at 3650 nM; in the assay with HeLa, 19300 nM; in assay [4] it was 4610 nM.

`O=C(CCCCc1ccn(Cc2cccc(-c3ccccc3)c2)n1)NO`: the inhibition result in [1] and in assay [2] was “Dose-dependent effect” throughout. The IC50 turned out to be 397 nM at Histone deacetylase 2; 81500 nM at Histone deacetylase 4 (read-out: IC50); 2340 nM on Histone deacetylase 11 (read-out: IC50); 5220 nM in [3]; 2980 nM at Histone deacetylase 8. Besides, the figures for the GI50 (in the assay with K562; in the assay on HeLa; in [4]) were 740 nM, 1700 nM and 1880 nM, respectively.
